Test results taken from ChEMBL document CHEMBL1795296, “Synthesis, structural elucidation, DNA-PK inhibition, homology modelling and anti-platelet activity of morpholino-substituted-1,3-naphth-oxazines” (Bioorg Med Chem, 2011).

What was measured:
[1] = target: T1, DNA-dependent protein kinase catalytic subunit (Homo sapiens, UniProt P78527); assay: Inhibition of DNA-PK
Summary of the method: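 The buffer was 1× reaction buffer of Hepes, KCl, MgCl2, EGTA, EDTA and DTT, with drug or water added. Reactions ran 5 min at 30 °C. ADP formed was read by ADP-Glo luminescence, and IC50 was obtained by curve fitting.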

Platelet = assay: Anti-platelet activity in human blood assessed as inhibition of collagen induced human platelet aggregation; type: functional, cell-based
Summary of the method: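 Collagen-triggered aggregation measured optically in a two-channel platelet aggregometer.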

[2] = target: T1, DNA-dependent protein kinase catalytic subunit; assay: Inhibition of purified DNA-PK by ADP-Glo Kinase assay
Summary of the method: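 Reaction used 5× buffer (250 mM Hepes, 500 mM KCl, 50 mM MgCl2, 1 mM EGTA, 0.5 mM EDTA, 5 mM DTT) diluted to 1×, with BSA and ATP (0.5 mM stock). Drug or water added; 30 °C, 5 min. ADP read by ADP-Glo luminescence; IC50 from curve fitting.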

T1 sequence (P78527 whole entry): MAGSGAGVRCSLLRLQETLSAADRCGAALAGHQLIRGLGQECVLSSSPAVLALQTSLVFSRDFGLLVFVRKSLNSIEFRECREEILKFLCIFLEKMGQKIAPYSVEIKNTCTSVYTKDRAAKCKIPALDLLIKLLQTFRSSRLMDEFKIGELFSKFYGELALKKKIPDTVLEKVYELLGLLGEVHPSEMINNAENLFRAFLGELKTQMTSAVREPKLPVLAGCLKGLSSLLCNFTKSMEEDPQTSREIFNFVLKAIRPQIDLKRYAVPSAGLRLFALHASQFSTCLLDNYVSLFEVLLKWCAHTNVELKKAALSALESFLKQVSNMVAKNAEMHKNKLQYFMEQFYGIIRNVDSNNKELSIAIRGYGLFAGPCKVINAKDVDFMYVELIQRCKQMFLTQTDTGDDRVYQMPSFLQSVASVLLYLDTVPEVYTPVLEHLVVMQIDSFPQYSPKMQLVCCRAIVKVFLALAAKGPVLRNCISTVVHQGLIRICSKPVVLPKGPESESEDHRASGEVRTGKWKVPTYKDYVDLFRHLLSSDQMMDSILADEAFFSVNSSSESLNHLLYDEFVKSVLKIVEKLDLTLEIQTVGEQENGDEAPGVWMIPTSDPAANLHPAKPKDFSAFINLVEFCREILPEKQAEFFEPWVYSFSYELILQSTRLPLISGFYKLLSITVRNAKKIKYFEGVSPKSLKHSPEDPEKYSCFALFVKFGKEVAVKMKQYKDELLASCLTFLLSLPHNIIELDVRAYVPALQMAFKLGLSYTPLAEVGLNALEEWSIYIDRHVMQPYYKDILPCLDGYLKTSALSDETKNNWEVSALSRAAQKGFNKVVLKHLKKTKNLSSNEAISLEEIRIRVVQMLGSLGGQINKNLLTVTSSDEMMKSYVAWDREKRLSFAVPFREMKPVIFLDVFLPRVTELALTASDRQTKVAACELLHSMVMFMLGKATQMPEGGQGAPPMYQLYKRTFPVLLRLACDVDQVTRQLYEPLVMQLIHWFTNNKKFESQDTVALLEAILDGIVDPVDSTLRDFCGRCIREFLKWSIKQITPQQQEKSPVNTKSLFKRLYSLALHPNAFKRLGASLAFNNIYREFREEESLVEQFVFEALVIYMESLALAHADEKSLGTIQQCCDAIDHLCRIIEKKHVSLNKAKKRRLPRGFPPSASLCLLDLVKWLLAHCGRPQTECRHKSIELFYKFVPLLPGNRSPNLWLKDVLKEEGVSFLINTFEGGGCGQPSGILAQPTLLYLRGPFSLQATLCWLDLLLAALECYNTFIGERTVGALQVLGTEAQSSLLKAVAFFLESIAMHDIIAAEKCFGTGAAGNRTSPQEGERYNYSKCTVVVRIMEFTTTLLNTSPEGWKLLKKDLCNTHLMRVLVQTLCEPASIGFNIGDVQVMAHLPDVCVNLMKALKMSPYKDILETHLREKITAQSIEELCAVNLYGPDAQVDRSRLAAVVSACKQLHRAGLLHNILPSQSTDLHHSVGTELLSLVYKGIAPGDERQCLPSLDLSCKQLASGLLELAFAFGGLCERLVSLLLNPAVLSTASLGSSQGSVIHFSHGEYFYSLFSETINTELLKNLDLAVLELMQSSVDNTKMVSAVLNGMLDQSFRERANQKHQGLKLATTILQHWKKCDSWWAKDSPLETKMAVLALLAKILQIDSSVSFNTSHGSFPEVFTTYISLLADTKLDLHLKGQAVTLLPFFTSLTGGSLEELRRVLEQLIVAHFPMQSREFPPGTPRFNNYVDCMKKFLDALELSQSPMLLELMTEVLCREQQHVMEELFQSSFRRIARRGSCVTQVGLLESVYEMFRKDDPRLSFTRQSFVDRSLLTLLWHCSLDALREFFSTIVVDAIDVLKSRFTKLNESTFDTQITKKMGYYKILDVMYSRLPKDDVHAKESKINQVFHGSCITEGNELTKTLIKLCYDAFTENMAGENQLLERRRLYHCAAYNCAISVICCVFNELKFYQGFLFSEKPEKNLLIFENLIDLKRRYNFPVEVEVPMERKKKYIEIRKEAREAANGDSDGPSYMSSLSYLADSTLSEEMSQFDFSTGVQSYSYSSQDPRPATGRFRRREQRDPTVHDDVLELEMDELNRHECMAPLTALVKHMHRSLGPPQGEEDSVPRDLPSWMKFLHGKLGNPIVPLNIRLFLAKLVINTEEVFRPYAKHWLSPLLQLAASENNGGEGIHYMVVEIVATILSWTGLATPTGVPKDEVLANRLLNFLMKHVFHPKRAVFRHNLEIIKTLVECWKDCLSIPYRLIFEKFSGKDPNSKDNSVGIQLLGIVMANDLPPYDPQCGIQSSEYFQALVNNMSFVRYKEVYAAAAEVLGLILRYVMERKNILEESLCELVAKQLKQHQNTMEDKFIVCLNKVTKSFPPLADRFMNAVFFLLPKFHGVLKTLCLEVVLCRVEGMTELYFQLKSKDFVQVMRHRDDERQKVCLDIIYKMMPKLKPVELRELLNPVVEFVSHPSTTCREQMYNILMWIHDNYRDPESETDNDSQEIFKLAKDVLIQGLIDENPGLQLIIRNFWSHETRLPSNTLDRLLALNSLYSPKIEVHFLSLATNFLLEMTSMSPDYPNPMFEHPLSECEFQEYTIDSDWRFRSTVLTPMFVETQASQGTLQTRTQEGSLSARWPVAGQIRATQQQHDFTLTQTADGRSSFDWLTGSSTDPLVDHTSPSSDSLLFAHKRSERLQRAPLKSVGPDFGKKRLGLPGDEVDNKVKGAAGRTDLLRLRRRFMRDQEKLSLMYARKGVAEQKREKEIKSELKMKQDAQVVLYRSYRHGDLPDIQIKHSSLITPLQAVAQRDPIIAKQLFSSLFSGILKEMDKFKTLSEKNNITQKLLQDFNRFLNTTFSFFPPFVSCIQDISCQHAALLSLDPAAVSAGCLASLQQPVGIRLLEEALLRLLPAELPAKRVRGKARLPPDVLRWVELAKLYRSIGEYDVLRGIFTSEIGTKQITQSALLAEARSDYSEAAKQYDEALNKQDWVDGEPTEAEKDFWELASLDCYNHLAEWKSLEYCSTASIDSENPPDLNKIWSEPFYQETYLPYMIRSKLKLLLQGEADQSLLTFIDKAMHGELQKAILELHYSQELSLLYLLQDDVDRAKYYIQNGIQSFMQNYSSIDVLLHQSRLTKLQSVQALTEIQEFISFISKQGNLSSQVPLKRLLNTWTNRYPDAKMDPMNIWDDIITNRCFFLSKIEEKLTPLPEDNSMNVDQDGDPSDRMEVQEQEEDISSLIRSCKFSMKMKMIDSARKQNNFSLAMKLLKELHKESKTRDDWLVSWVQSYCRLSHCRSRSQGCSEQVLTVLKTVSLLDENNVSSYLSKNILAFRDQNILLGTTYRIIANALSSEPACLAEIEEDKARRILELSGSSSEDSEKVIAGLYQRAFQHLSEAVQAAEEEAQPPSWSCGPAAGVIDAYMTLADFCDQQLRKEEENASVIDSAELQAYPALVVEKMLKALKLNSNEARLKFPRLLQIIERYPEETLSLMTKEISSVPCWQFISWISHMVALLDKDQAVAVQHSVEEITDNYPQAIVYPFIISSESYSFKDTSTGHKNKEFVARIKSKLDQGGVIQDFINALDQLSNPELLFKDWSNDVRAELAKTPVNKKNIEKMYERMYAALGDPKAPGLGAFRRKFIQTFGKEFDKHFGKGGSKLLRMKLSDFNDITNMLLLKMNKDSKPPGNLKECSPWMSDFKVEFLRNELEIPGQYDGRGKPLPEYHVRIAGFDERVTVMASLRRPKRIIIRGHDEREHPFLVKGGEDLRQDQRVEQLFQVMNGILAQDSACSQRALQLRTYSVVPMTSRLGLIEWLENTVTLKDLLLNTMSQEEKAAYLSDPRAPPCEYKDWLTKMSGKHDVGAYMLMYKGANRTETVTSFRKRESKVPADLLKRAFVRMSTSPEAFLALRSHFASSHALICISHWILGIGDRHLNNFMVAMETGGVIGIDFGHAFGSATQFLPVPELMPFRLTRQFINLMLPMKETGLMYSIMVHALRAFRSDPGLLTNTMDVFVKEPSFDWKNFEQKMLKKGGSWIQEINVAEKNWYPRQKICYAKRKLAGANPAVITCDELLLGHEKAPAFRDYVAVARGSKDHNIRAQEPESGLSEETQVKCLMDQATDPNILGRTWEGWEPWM

Row | IC50 [1] [µM] | IC50 (Platelet) [µM] | IC50 [2] [µM] | SMILES
1 | 0.3 | – | – | O=c1cc(N2CCOCC2)oc2c1ccc1ccccc12
2 | – | 450 | 0.72 | O=c1nc(N2CCOCC2)oc2ccc3ccccc3c12
3 | – | 280 | 0.42 | O=c1nc(N2CCOCC2)oc2c1ccc1ccccc12
4 | – | 155 | 6.5 | O=c1nc(N2CCOCC2)oc2cc3ccccc3cc12
5 | – | 100 | 2.43 | O=c1nc(N2CCOCC2)oc2c1cc(OCc1ccccn1)c1ccccc12
6 | – | 100 | 0.717 | O=c1nc(N2CCOCC2)oc2c1cc(OCc1cccnc1)c1ccccc12
7 | – | 100 | 0.096 | O=c1nc(N2CCOCC2)oc2cc3ccc(OCc4ccccn4)cc3cc12
8 | – | 55 | 1.7 | O=c1nc(N2CCOCC2)oc2cc3ccc(OCc4cccnc4)cc3cc12
9 | – | ≥ 100 | 0.93 | O=c1nc(N2CCOCC2)oc2cc3c(OCc4ccccn4)cccc3cc12
10 | – | 85 | 0.33 | O=c1nc(N2CCOCC2)oc2cc3c(OCc4cccnc4)cccc3cc12
11 | – | 100 | 0.76 | CN1CCN(CCOc2cc3c(=O)nc(N4CCOCC4)oc3c3ccccc23)CC1
12 | – | 100 | 0.19 | CN1CCN(CCOc2ccc3cc4oc(N5CCOCC5)nc(=O)c4cc3c2)CC1
13 | – | 100 | 3.09 | CN1CCN(CCOc2cccc3cc4c(=O)nc(N5CCOCC5)oc4cc23)CC1
